# Jurkat viability: cytotoxicity toward Jurkat T cells, primary screen, cytotoxicity control, cell-based, Jurkat E6.1, 60K MLSMR library; 1.2% of 56,000 active; inhibition, % at 4 µM; Jurkat E6.1 viability, ATP luminescence, 48 h;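 active = inhibition above the mean inhibition of all tested compounds plus 3 SD, cut at about 28% in these data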
# HEK293 NFkB inh: inhibitors of PMA/ionomycin-induced NF-kB reporter, primary screen, antigen receptor NF-kB inhibitor project, cell-based, HEK-293 luciferase reporter, luminescence; inhibition, % at 3 µM; 0.21% of 62,000 active; HEK-293 NF-kB luciferase reporter;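 active = inhibition above the mean of all tested compounds plus 3 SD, cut at about 40% in these data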
#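 System: NF-kB luciferase reporter HEK-293 cells | Replication: Single test | Control set: DMSO vs reference inhibitor | Evaluation: % inhibition | Schedule: 1 h pretreatment, 16 h stimulation, 37 °C | Probe or stimulus: PMA with ionomycin | Compound dosing: One dose, 3 µM | Detection: Luciferase luminescence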
# 5-HT1A blocker: human 5-HT1a receptor antagonists, primary screen, cell-based, CHO, Ga15 NFAT-bla reporter. CHO 5-HT1a Ga15 NFAT-bla reporter, antagonist mode. inhibition, % at 10 µM. 0.68% of 62,000 active. AID 612, 2007;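 active = inhibition above the mean of all tested compounds plus 3 SD, cut at about 43% in these data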;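 note: receptor stimulated by 5-CT agonist at 100 nM near EC80; beta-lactamase reporter measured by ratiometric fluorescence of a cleavable substrate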
# 5HT1E ag: 5-HT1E receptor agonists, primary screen, cell-based, HTS; CHO 5-HT1E Ga15 NFAT-bla reporter, FRET; 0% DMSO wells, 100% control agonist wells; activation, % at 6 µM; 0.69% of 65,000 active; AID 574, 2007;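 active = activation above a set limit, the screen-wide mean activation plus 3 SD, cut at about 8.5% in these data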
# Target sequence (P28566 whole entry, looked up): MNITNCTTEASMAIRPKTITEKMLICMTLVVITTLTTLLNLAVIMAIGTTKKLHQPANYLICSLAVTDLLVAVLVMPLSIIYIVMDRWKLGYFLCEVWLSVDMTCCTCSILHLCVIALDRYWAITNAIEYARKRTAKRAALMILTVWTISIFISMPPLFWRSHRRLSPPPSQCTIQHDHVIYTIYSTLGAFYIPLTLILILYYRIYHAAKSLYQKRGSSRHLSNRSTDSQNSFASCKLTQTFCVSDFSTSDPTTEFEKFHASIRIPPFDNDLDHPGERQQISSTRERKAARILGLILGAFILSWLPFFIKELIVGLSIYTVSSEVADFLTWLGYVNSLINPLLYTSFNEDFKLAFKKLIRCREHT
# 5HT1a ag: human 5-HT1a receptor agonists, primary screen, cell-based, CHO, Ga15 NFAT-bla reporter; 5-hydroxytryptamine receptor 1A (Homo sapiens), P08908; CHO 5-HT1a Ga15 NFAT-bla reporter, FRET ratio; 0% basal, 100% maximal reference agonist; activation, % at 10 µM; 0.56% of 65,000 active; AID 567, 2006;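 active = activation above the screen-wide mean activation plus 3 SD, cut at about 19% in these data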
# 5HT1E antag: 5-HT1E receptor antagonists, primary screen, cell-based, HTS; 0.99% of 65,000 active; AID 571, 2007; CHO 5-HT1E Ga15 NFAT-bla reporter, FRET, antagonist; inhibition, % at 6 µM; 5-hydroxytryptamine receptor 1E (Homo sapiens), P28566;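 active = inhibition above a set limit, the mean inhibition across every tested compound plus 3 SD, cut at about 29% in these data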;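 note: signal is the 460 over 535 nm emission ratio of beta-lactamase substrate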
# Hits are given with their value; i = inactive; nt = no result given. This is a sample that favours compounds with a hit; in the whole collection about 3.3% have one here.
SMILES,Jurkat viability,HEK293 NFkB inh,5-HT1A blocker,5HT1E ag,5HT1a ag,5HT1E antag
COc1ccc(CCCc2nnc(SCC(=O)Nc3nc(C)cs3)n2C)cc1C,i,i,i,i,i,i
CC1(C)CC(=O)C(C=NCC2CCN(C(=O)Nc3ccccc3)CC2)=C(O)C1,i,i,i,i,i,i
Fc1ccccc1COc1cccc(/C=N/n2cnnc2)c1,i,i,i,i,i,i
CCC(c1nnnn1C(C)(C)C)N1CCN(c2cc(Cl)ccc2C)CC1 (centres undefined),i,i,44,i,i,i
Cc1sc2ncnc(SC(C)C#N)c2c1C (centres undefined),i,i,i,i,i,31
CC1=NCCN1S(=O)(=O)c1cc(Cl)ccc1Cl,i,i,i,i,i,i
O=C(CN1C(=O)NC2(CCc3ccccc32)C1=O)Nc1cc(C(F)(F)F)ccc1N1CCOCC1 (centres undefined),i,i,i,i,i,i
CC1CCN(CCCNC(=O)Cc2c(C(=O)O)n(C)c3ccccc23)CC1,i,i,i,i,i,i
Cc1cc(C)n(-c2nc(NC(C)C)nc(NC(C)C)n2)n1,i,i,i,i,i,30.4
CCOCCOCN(C#N)c1nc(OC)nc(N(C)C)n1,nt,i,i,i,i,i
COc1ccccc1NC(=O)CSc1ncnc2c1oc1ccccc12,i,i,i,i,i,36
CCCSc1nnc(Sc2nnnn2-c2ccccc2)s1,98,i,i,i,i,i
CCOC(=O)c1cnc2nc(COc3ccccc3)[nH]n2c1=O,i,i,i,i,i,i
CCOC(=O)/N=C(/NC(=O)Nc1ccc(C(=O)OCC)cc1)OC,i,i,i,9.3,i,i
COc1ccc(C2NC(=O)NC(O)(C(F)(F)F)C2C(=O)c2ccc(C)cc2)cc1 (centres undefined),i,i,i,i,i,i
CCOc1ccc(C(=O)c2ccc(OCC)c(N)c2)cc1N,i,i,i,i,i,i
CC(C)Oc1ccc(C(=O)Nc2ccc(N3CCCC3)cc2)cc1,i,i,i,i,50,i
CC(=O)N1c2ccccc2N(Cc2ccc(C)cc2C)C(=O)C1(C)C,95,i,i,i,i,i
CN1Cc2cc(C(=O)c3cc(Cl)cc(CSc4ncccn4)c3O)cnc2NC1=O,98,i,60,i,i,80
COc1cc2c(cc1OC)CN(Cc1cccs1)CC2,i,i,i,13,i,i
CC(C)Cn1c(=O)c2c(nc3n2CCCN3CCc2ccccc2)n(C)c1=O,i,i,i,i,i,i
O=C(Nc1nc(-c2ccc(S(=O)(=O)N3CCCCCC3)cc2)cs1)c1cccs1,29,i,i,i,i,i
O=C(Nc1ccncc1)C1CCCN(S(=O)(=O)c2cccc3cccnc23)C1 (centres undefined),88.6,i,i,i,i,i
CCOC(=O)C1CCCN(C(=O)c2cnn3c(C(F)F)cc(-c4ccc(C)cc4)nc23)C1 (centres undefined),i,i,47,i,i,i
Cc1[nH]c2ccc(C(=O)OCCN(C)C)cc2c1C,i,i,i,31,i,i
SMILES,Jurkat viability,HEK293 NFkB inh,5-HT1A blocker,5HT1E ag,5HT1a ag,5HT1E antag
Cc1ccc(-n2c(SCC(=O)N3CCOCC3)nnc2-c2cccnc2)cc1C,i,i,i,44,i,i
Cc1c(-c2ccc(F)cc2)nc(N)c(C#N)c1-c1ccco1,i,i,i,i,i,29
CCOC(=O)CCc1c(C)c2ccc(O)cc2oc1=O,i,i,i,i,i,i
OCCN1CCN(CCCN2c3ccccc3Sc3ccc(C(F)(F)F)cc32)CC1,nt,nt,nt,i,i,i
CC(=O)Oc1ccc(-c2nc(-c3cccnc3)no2)cc1,i,i,i,i,i,i
CCOC(=O)CSc1cccc2cccnc12,i,i,i,i,i,40
COc1cc(-c2nnc3sc(C4CCCCC4)nn23)cc(OC)c1OC,i,i,i,i,i,40
CCN(CC)c1ncnc2sc(C(=O)N3CCN(c4ccccc4)CC3)c(C)c12,i,i,i,i,i,i
Cc1ccc(C)c(NC(=O)c2ccc3c(c2)N(Cc2ccc(F)cc2)C(=O)CS3=O)c1 (centres undefined),i,i,i,i,47,i
Cc1ccc(N2CCN(C(=O)c3ccccc3)CC2)c(C)c1,i,i,i,i,i,i
Cc1cc(-c2cc(-c3ccc(Cl)cc3)nc(N)c2C#N)co1,nt,nt,nt,i,41,i
O=C1C2=C(Nc3ccccc3SC2c2ccco2)c2ccccc21 (centres undefined),i,i,70,i,i,i
Cc1nn(-c2ccccc2)c2sc(C(=O)OCC(=O)N3CCCCC3)cc12,i,i,i,i,i,i
CCCCCCOc1ccc(/C(N)=N/O)cc1,97,i,i,i,i,i
O=C(NC1CCCC1)C(c1cccs1)N(CC1CCCO1)C(=O)Cc1cccs1 (centres undefined),i,i,44.5,i,i,i
CCOC(=O)CNC(=O)c1ccccc1Br,i,i,i,i,i,i
COc1ccc(OC)c(NC(=O)CSc2nnc(N)s2)c1,i,i,i,i,i,i
COc1cc(OC)c(-c2nn3c(C4CCCCC4)nnc3s2)cc1OC,i,i,i,i,i,33
CC1(C)NC(=O)N(CCCSc2ccc(Cl)cc2)C1=O,i,i,i,i,i,i
CN1CCCc2cc3c(C(F)(F)F)cc(=O)oc3nc21,i,i,i,i,i,41
COc1ccc(N2C(C)=CS/C2=C(/C#N)c2nnc(N3CCOCC3)n2-c2ccccc2)cc1,i,i,i,i,i,i
O=C(CCn1c(=O)sc2ccccc21)NCc1cccs1,nt,i,i,i,74.0,i
Cc1c(/C=N/n2cnnc2)c2ccccc2n1CCOc1ccccc1,i,i,i,i,i,34
COc1cc(CN2CCN(c3ccccc3F)CC2)cc(OC)c1O,i,i,i,14.1,i,i

# High-throughput results as filed in PubChem.
